Test results reported in ChEMBL document CHEMBL4190276, “Design, synthesis and evaluation of coumarin-pargyline hybrids as novel dual inhibitors of monoamine oxidases and amyloid-β aggregation for the treatment of Alzheimer's disease” (Eur J Med Chem, 2017).

Target: T1, Amine oxidase [flavin-containing] B (Homo sapiens, UniProt P27338)
T1 sequence (P27338 whole entry): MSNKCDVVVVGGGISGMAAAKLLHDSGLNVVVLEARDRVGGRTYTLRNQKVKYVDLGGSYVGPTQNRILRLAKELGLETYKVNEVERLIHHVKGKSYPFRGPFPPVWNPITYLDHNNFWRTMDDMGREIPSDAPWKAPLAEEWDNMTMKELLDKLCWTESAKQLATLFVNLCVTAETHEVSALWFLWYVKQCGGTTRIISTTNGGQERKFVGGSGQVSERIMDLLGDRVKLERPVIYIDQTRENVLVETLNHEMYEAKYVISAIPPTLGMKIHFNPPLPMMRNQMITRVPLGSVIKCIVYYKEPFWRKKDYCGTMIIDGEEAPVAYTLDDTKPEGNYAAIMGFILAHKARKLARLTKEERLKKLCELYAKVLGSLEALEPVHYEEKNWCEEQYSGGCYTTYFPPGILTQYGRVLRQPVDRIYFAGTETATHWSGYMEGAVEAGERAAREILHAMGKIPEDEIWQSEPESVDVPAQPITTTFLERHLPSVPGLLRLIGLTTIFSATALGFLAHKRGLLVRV
Assay: Irreversible inhibition of recombinant human MAO-B at 30 nM using p-tyramine as substrate preincubated for 15 to 60 mins followed by substrate addition and subsequent two-fold enzyme dilution measured after 15 mins by amplex red reagent based fluorescence assay
Settings: 0.25 h, 0.03 µM; call rule not given here

| SMILES | inhibition (INH) |
| --- | --- |
| C#CCN(C)CCCCOc1ccc2ccc(=O)oc2c1 | Active |

Target: T2, Amine oxidase [flavin-containing] A (Homo sapiens, UniProt P21397)
T2 sequence (P21397 whole entry): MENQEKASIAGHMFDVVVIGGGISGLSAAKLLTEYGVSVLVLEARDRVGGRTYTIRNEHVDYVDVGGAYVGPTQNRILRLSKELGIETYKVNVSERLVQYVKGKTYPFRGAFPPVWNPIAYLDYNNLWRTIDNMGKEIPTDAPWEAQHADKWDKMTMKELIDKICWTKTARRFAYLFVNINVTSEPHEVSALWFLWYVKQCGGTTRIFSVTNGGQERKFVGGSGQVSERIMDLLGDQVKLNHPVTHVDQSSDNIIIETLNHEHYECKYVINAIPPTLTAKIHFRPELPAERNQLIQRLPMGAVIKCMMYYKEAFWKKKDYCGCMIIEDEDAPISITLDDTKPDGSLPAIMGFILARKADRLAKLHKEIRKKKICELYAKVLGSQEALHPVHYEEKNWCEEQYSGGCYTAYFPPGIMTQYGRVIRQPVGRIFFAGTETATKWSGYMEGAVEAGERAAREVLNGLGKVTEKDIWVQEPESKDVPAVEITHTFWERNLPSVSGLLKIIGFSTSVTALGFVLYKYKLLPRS
Assay: Inhibition of recombinant human MAO-A using p-tyramine as substrate preincubated for 15 mins followed by substrate addition measured after 20 mins by amplex red reagent based fluorescence assay
Settings: not given

| IC50 [µM] | SMILES |
| --- | --- |
| 29.3 | C#CCN(CCCOc1ccc2ccc(=O)oc2c1)Cc1cccc(F)c1 |
| 78.6 | C#CCN(CCCCOc1ccc2ccc(=O)oc2c1)Cc1cccc(OC)c1 |
| 22.7 | C#CCN(CCCOc1ccc2ccc(=O)oc2c1)Cc1cccc(OC)c1 |
| 54.5 | C#CCN(CCCCOc1ccc2ccc(=O)oc2c1)Cc1ccc(OC)cc1 |

Further lines, the compound ahead of its results:

| SMILES | IC50 [µM] |
| --- | --- |
| C#CCN(CCCCOc1ccc2ccc(=O)oc2c1)Cc1ccc(C)cc1 | 94.5 |
| C#CCN(CCCOc1ccc2ccc(=O)oc2c1)Cc1ccc(F)c(F)c1 | 49.2 |
| C#CCN(CCCOc1ccc2ccc(=O)oc2c1)Cc1ccc(C)cc1 | 116 |
| C#CCN(CCOc1ccc2ccc(=O)oc2c1)Cc1ccc(C)cc1 | 56.4 |
| C#CCN(CCOc1ccc2ccc(=O)oc2c1)Cc1ccc(F)c(F)c1 | 40.8 |
| C#CCN(C)CCCOc1ccc2ccc(=O)oc2c1 | 36.9 |
| C#CCN(CCCCOc1ccc2ccc(=O)oc2c1)Cc1ccccc1 | 89.3 |
| C#CCN(CCCOc1ccc2ccc(=O)oc2c1)Cc1ccccc1 | 38.6 |
| C#CCN(C)CCCCOc1ccc2ccc(=O)oc2c1 | 3.28 |

Target: T1, Amine oxidase [flavin-containing] B
Assay: Inhibition of recombinant human MAO-B using p-tyramine as substrate preincubated for 15 mins followed by substrate addition measured after 20 mins by amplex red reagent based fluorescence assay
Settings: not given

| IC50 [µM] | SMILES |
| --- | --- |
| 4.44 | C#CCN(CCCOc1ccc2ccc(=O)oc2c1)Cc1cccc(F)c1 |
| 2.34 | C#CCN(CCCCOc1ccc2ccc(=O)oc2c1)Cc1cccc(OC)c1 |
| 4.59 | C#CCN(CCCOc1ccc2ccc(=O)oc2c1)Cc1cccc(OC)c1 |
| 1.13 | C#CCN(CCCCOc1ccc2ccc(=O)oc2c1)Cc1ccc(OC)cc1 |

The next lines start with the compound.

| SMILES | IC50 [µM] |
| --- | --- |
| C#CCN(CCCCOc1ccc2ccc(=O)oc2c1)Cc1ccc(C)cc1 | 1.68 |
| C#CCN(CCCOc1ccc2ccc(=O)oc2c1)Cc1ccc(F)c(F)c1 | 4.86 |
| C#CCN(CCCOc1ccc2ccc(=O)oc2c1)Cc1ccc(C)cc1 | 7.38 |
| C#CCN(CCOc1ccc2ccc(=O)oc2c1)Cc1ccc(C)cc1 | 5.64 |
| C#CCN(CCOc1ccc2ccc(=O)oc2c1)Cc1ccc(F)c(F)c1 | 9.62 |
| C#CCN(C)CCCOc1ccc2ccc(=O)oc2c1 | 1.08 |
| C#CCN(CCCCOc1ccc2ccc(=O)oc2c1)Cc1ccccc1 | 0.978 |
| C#CCN(CCCOc1ccc2ccc(=O)oc2c1)Cc1ccccc1 | 3.74 |
| C#CCN(C)CCCCOc1ccc2ccc(=O)oc2c1 | 0.027 |

Organism: Homo sapiens
Assay: Selectivity index, ratio of IC50 for recombinant human MAO-A to IC50 for recombinant human MAO-B
Settings: not given
Summary of the method: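 Commercial human MAO-A (1.1 μg protein) and MAO-B (7.5 μg protein) adjusted to equal velocity (165 pmol p-tyramine/min). Compounds from 10 mM DMSO stock diluted in 0.05 M potassium phosphate, pH 7.4. Preincubated with enzyme 15 min at 37 °C in the dark; 200 μM Amplex Red, 2 U/mL HRP, 2 mM p-tyramine added for 20 min at 37 °C.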

| Ratio IC50 | SMILES |
| --- | --- |
| 6.59 | C#CCN(CCCOc1ccc2ccc(=O)oc2c1)Cc1cccc(F)c1 |
| 33.6 | C#CCN(CCCCOc1ccc2ccc(=O)oc2c1)Cc1cccc(OC)c1 |
| 4.94 | C#CCN(CCCOc1ccc2ccc(=O)oc2c1)Cc1cccc(OC)c1 |
| 48.2 | C#CCN(CCCCOc1ccc2ccc(=O)oc2c1)Cc1ccc(OC)cc1 |

Continued, compound first:

| SMILES | Ratio IC50 |
| --- | --- |
| C#CCN(CCCCOc1ccc2ccc(=O)oc2c1)Cc1ccc(C)cc1 | 56.4 |
| C#CCN(CCCOc1ccc2ccc(=O)oc2c1)Cc1ccc(F)c(F)c1 | 10.1 |
| C#CCN(CCCOc1ccc2ccc(=O)oc2c1)Cc1ccc(C)cc1 | 15.8 |
| C#CCN(CCOc1ccc2ccc(=O)oc2c1)Cc1ccc(C)cc1 | 10 |
| C#CCN(CCOc1ccc2ccc(=O)oc2c1)Cc1ccc(F)c(F)c1 | 4.24 |
| C#CCN(C)CCCOc1ccc2ccc(=O)oc2c1 | 34 |
| C#CCN(CCCCOc1ccc2ccc(=O)oc2c1)Cc1ccccc1 | 91.4 |
| C#CCN(CCCOc1ccc2ccc(=O)oc2c1)Cc1ccccc1 | 10.3 |
| C#CCN(C)CCCCOc1ccc2ccc(=O)oc2c1 | 121 |

Target: Amyloid-beta precursor protein (Homo sapiens) (UniProt P05067)
Assay: Inhibition of self-induced Amyloid beta (1 to 42) (unknown origin) aggregation at 25 uM after 48 hrs by thioflavin T-based fluorometric assay relative to control
Settings: not given
Summary of the method: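 Aβ1-42 stock (2000 μM in 1% ammonium hydroxide) diluted in 50 mM phosphate pH 7.4. Peptide (final 25 μM) incubated with or without compound (25 μM) at 37 °C for 48 h. Then diluted in 50 mM glycine-NaOH pH 8.0 containing 5 μM thioflavin T, read after 5 min (ex 446/em 490 nm). Inhibition = (1 − IFi/IFc) × 100 after blank subtraction. Mean ± SD of three independent experiments.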

Sequence of Amyloid-beta precursor protein (Homo sapiens) (P05067 whole entry): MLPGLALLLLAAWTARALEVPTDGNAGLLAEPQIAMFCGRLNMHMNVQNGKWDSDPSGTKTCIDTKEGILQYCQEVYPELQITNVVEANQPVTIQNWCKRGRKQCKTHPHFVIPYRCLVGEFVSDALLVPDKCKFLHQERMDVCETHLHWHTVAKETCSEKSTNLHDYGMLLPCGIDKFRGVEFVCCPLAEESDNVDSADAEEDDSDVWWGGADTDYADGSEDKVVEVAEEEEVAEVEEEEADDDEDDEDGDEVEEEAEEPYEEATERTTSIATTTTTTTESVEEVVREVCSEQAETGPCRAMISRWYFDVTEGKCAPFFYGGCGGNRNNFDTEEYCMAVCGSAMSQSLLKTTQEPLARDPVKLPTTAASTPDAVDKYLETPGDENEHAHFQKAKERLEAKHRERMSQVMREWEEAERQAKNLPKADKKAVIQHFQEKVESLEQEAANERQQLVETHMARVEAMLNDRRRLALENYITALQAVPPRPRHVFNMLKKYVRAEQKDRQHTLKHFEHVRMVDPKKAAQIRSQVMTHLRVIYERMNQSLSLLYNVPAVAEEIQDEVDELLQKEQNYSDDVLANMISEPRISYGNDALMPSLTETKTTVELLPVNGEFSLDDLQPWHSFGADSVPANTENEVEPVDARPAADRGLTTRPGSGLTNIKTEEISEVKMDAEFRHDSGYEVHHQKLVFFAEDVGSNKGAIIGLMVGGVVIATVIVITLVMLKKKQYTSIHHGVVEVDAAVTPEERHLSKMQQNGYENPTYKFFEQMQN

| inhibition [%] | SMILES |
| --- | --- |
| 38.2 | C#CCN(CCCCOc1ccc2ccc(=O)oc2c1)Cc1cccc(OC)c1 |
| 49.1 | C#CCN(CCCCOc1ccc2ccc(=O)oc2c1)Cc1ccc(OC)cc1 |

Second part, the compound before the results:

| SMILES | inhibition [%] |
| --- | --- |
| C#CCN(CCCCOc1ccc2ccc(=O)oc2c1)Cc1ccc(C)cc1 | 50 |
| C#CCN(C)CCCOc1ccc2ccc(=O)oc2c1 | 59.3 |
| C#CCN(C)CCCCOc1ccc2ccc(=O)oc2c1 | 54 |

Test system: not listed separately
Assay: Permeability of the compound in PBS/EtOH at […] after 16 hrs by PAMPA
Type: ADME
Settings: read-out: Peff

| SMILES | Papp at 16 h [×10⁻⁶ cm/s] |
| --- | --- |
| C#CCN(C)CCCCOc1ccc2ccc(=O)oc2c1 | 8.92 |

Test system: PC-12
Assay: Cytotoxicity against rat PC12 cells assessed as reduction in cell viability up to 100 uM after 24 hrs by MTT assay
Type: cell-based
Settings: pc-12, 24 h
Summary of the method: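 PC12 cells grown at 37 °C, 5% CO2 in DMEM with 10% bovine calf serum and penicillin/streptomycin; seeded 10,000 cells/well, switched to serum-free medium, then exposed to compound (0–100 μM) for 24 h. MTT added for 4 h at 37 °C, formazan dissolved in DMSO, absorbance read at 570 nm (reference 630 nm). Mean ± SD of three independent experiments.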

| SMILES | Activity |
| --- | --- |
| C#CCN(C)CCCCOc1ccc2ccc(=O)oc2c1 | Non-Toxic |

Test system: Mus musculus
Assay: Acute toxicity in Kunming mouse assessed as mortality at 2.4 mmol/kg, po administered as single dose via gavage measured continuously for first 4 hrs, intermittently for next 24 hrs and occasionally thereafter for 14 days
Type: organism-based
Settings: in vivo
Summary of the method: (§1)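 Male KM mice (22 days old, 18–20 g), 15 in total, randomly split into 3 groups of 5. Kept on a 12 h light/dark cycle at 20-22 °C and 60-70% humidity, fasted overnight with free water. Single oral dose of 2.4 mmol/kg suspended in 0.5% CMC-Na. Mortality, behaviour, water and food intake, and body weight followed over 14 days.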

| SMILES | Activity |
| --- | --- |
| C#CCN(C)CCCCOc1ccc2ccc(=O)oc2c1 | Non-Toxic |

Test system: Mus musculus
Assay: Acute toxicity in Kunming mouse assessed as abnormal change in water consumption at 2.4 mmol/kg, po administered as single dose via gavage measured continuously for first 4 hrs, intermittently for next 24 hrs and occasionally thereafter for 14 days
Type: organism-based
Settings: in vivo
Summary of the method: as §1

| SMILES | Activity |
| --- | --- |
| C#CCN(C)CCCCOc1ccc2ccc(=O)oc2c1 | Non-Toxic |

Test system: Mus musculus
Assay: Acute toxicity in Kunming mouse assessed as abnormal change in food consumption at 2.4 mmol/kg, po administered as single dose via gavage measured continuously for first 4 hrs, intermittently for next 24 hrs and occasionally thereafter for 14 days
Type: organism-based
Settings: in vivo
Summary of the method: as §1

| SMILES | Activity |
| --- | --- |
| C#CCN(C)CCCCOc1ccc2ccc(=O)oc2c1 | Non-Toxic |

Test system: Mus musculus
Assay: Acute toxicity in Kunming mouse assessed as abnormal change in body weight at 2.4 mmol/kg, po administered as single dose via gavage measured continuously for first 4 hrs, intermittently for next 24 hrs and occasionally thereafter for 14 days
Type: organism-based
Settings: in vivo
Summary of the method: as §1

| SMILES | Activity |
| --- | --- |
| C#CCN(C)CCCCOc1ccc2ccc(=O)oc2c1 | Non-Toxic |

Test system: Mus musculus
Assay: Cardiotoxicity in Kunming mouse at 2.4 mmol/kg, po administered as single dose via gavage measured continuously for first 4 hrs, intermittently for next 24 hrs and occasionally thereafter for 14 days by […]
Type: toxicity, organism-based
Settings: in vivo
Summary of the method: (§2)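 Male KM mice (18–20 g) received a single oral 2.4 mmol/kg dose in 0.5% CMC-Na suspension after an overnight fast. All animals were sacrificed on day 14 after dosing, and heart, liver and kidneys were examined macroscopically for damage.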

| SMILES | Activity |
| --- | --- |
| C#CCN(C)CCCCOc1ccc2ccc(=O)oc2c1 | Non-Toxic |

Test system: Mus musculus
Assay: Hepatotoxicity in Kunming mouse at 2.4 mmol/kg, po administered as single dose via gavage measured continuously for first 4 hrs, intermittently for next 24 hrs and occasionally thereafter for 14 days by […]
Type: toxicity, organism-based
Settings: in vivo
Summary of the method: as §2

| SMILES | Activity |
| --- | --- |
| C#CCN(C)CCCCOc1ccc2ccc(=O)oc2c1 | Non-Toxic |

Test system: Mus musculus
Assay: Nephrotoxicity in Kunming mouse at 2.4 mmol/kg, po administered as single dose via gavage measured continuously for first 4 hrs, intermittently for next 24 hrs and occasionally thereafter for 14 days […]
Type: toxicity, organism-based
Settings: in vivo
Summary of the method: as §2

| SMILES | Activity |
| --- | --- |
| C#CCN(C)CCCCOc1ccc2ccc(=O)oc2c1 | Non-Toxic |

Test system: Mus musculus
Assay: Acute toxicity in Kunming mouse assessed as effect on serum AST level at 2.4 mmol/kg, po administered as single dose via gavage measured continuously for first 4 hrs, intermittently for next 24 hrs and occasionally thereafter for 14 days
Type: organism-based
Settings: in vivo
Summary of the method: (§3)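 Male KM mice (18–20 g), fasted overnight, given one oral 2.4 mmol/kg dose suspended in 0.5% CMC-Na. On day 14, orbital blood was collected before decapitation and serum AST and ALT activities measured against a control group. Mean ± SD of three independent experiments.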

| SMILES | Activity |
| --- | --- |
| C#CCN(C)CCCCOc1ccc2ccc(=O)oc2c1 | Non-Toxic |

Test system: Mus musculus
Assay: Acute toxicity in Kunming mouse assessed as effect on serum ALT level at 2.4 mmol/kg, po administered as single dose via gavage measured continuously for first 4 hrs, intermittently for next 24 hrs and occasionally thereafter for 14 days
Type: organism-based
Settings: in vivo
Summary of the method: as §3

| SMILES | Activity |
| --- | --- |
| C#CCN(C)CCCCOc1ccc2ccc(=O)oc2c1 | Non-Toxic |
